From PubChem
Most compounds without a hit are left out; they make up all but 1.6% or so of the library.
A1 inh: caspase 3/7 activation in MEF A1-2A-BIM cells, primary screen, A1 inhibitor project, cell-based, luminescence, HTS; 330,000 tested, 0.066% active; Caspase-Glo 3/7 luminescence, 3 h; percent of clofoctol response, vehicle zero; caspase activation, % (no concentration beside the values);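 active means over half of replicate activation scores above 10%, or exactly half above 10 with the replicate mean above 10; inconclusive means replicate mean below 10 yet half the replicates above 10; inactive means over half of replicates below 10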
TAG inh: inhibitors of triacylglycerol accumulation, primary screen, cell-based, uHTS, fluorescence, H9c2. 230,000 tested, 0.66% active. inhibition, % at 12.5 µM. H9c2 cells, Nile Red lipid (TAG) fluorescence; cells loaded with 200 µM oleic acid;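 active means pattern-corrected inhibition of lipid staining of at least 50% with the nuclear-stain viability signal not falling by more than 50%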;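 further: 0% = DMSO wells and 100% = triacsin C control wells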
Vif imaging: HIV Vif self-association inhibitors, primary screen, imaging, HEK293T, single point. HEK293T cells, Vif self-association by quenched fluorescence, 24 h. inhibition, % at 7.49 µM. 340,000 tested, 0.35% active; in the data active means inhibition above about 50%, passing the limit was not always enough; inconclusive means no clear call, values can overlap the other calls; inactive means below about 31%
SR-BI DiI inh: inhibitors of SR-BI mediated HDL lipid uptake, primary screen, ldlA[mSR-BI] cells, fluorescence, single point; ldlA[mSR-BI] CHO cells, DiI-HDL uptake fluorescence, 3 h; inhibition, % at 12.5 µM; 320,000 tested, 0.96% active;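 active means mean replicate inhibition of at least 70% and a set share of replicates each scoring 70 or more; inconclusive means meets just one of the two criteria; inactive means fails both criteria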;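 further: 0% = median of neutral control wells and 100% = median of positive control wells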
Target sequence (Q61009 whole entry, looked up): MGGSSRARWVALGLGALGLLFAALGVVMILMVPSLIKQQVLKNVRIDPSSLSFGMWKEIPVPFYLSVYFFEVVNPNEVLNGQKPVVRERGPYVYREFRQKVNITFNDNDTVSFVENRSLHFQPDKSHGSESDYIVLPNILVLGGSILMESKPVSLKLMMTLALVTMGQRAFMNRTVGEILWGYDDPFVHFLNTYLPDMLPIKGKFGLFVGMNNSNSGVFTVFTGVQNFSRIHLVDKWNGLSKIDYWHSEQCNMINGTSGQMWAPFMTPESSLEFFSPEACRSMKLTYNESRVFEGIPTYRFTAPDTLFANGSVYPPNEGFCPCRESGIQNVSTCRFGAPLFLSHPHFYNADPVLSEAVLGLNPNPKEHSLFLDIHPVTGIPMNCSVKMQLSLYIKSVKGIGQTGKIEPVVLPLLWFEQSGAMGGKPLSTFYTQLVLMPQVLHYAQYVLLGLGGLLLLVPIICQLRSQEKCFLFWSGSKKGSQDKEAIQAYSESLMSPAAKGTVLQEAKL
SR-BI DiI-HDL act: activators of SR-BI mediated DiI-HDL uptake, primary screen, ldlA[mSR-BI] CHO cells, DiI fluorescence; activation, % at 12.5 µM; 320,000 tested, 0.096% active; 3 h; 100 = double the neutral-control signal;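 active means mean replicate activation of at least 60% and every replicate at or above 60%; inconclusive means mean or all-replicate condition met, but not both; inactive means mean below 60% and not all replicates reaching 60%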;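 further: 0% = median plate neutral-control signal and 100% = twice that signal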
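Material: SR-BI-overexpressing, LDLR-lacking CHO cells; schedule: compound exposure 3 h, 37 °C; reagent: DiI-labelled HDL at 10 µg/mL final; technique: bottom-read fluorescence, 550/595 nm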
* hit, by the source's call; ? = inconclusive; . = no result shown.

SMILES	A1 inh	TAG inh	Vif imaging	SR-BI DiI inh	SR-BI DiI-HDL act
NC(=S)NN=C1c2cc(Cl)ccc2-c2c1cc(Cl)cc2[N+](=O)[O-]	.	5.2	-29.2	105.4*	-105.4
Cc1cccc(C(=O)NCC(=O)N(C)CC(=O)Nc2ccc(N3CCOCC3)cc2)c1	0.1	-12.5	-2.4	0.6	-0.6
CCN(CC)CCCNC(=O)C1c2ccccc2C(=O)N(CCOC)C1c1ccc(F)cc1 (configuration not stated)	0.1	-0.7	3.9	-22.4	22.4
Cc1nnc(SCC(=O)Nc2ccc(OC(F)F)c(Cl)c2)n(N)c1=O	-0.3	19.2	40.2	30.4	-30.4
COc1ccc(Cn2c(=O)[nH]c3cc(C(=O)N4CCN(c5ccccn5)CC4)ccc3c2=O)cc1	-0.1	18.6	5.7	.	.
CCOc1ccc(-c2nnc(SCC(=O)N3CCNC3=O)o2)cc1	-1.0	1.6	-1.4	5.1	-5.1
CCN(CC)CCOC(=O)c1ccc(N/C=C(/C#N)c2nc(-c3cc4ccccc4oc3=O)cs2)cc1	2.1	.	57.6*	-28.6	28.6
CCOc1ccc(OCCC(=O)N(CCC2=CCCCC2)c2c(N)n(Cc3ccccc3)c(=O)[nH]c2=O)cc1	0.6	15.8	1.1	44.4	-44.4
CC1(C)CC(=O)c2c(O)cc(OCC(=O)N3CCN(c4ccc(F)cc4)CC3)cc2O1	0.1	.	6.4	79.7*	-79.7
CCC(C)C(=O)Nc1nc(C)c(-c2csc(Nc3ccc(Cl)cc3)n2)s1 (configuration not stated)	-1.0	-61.7	-0.1	77.7*	-77.7
COc1ccc(-c2csc3ncnc(Sc4nnnn4C)c23)cc1	1.7	23.8	25.0	4.3	-4.3
CCN(CC)c1ccc(/C=C(/C#N)c2nc3ccccc3[nH]2)c(OC(C)C)c1	-0.6	.	.	94.1*	-94.1
Cc1cc(NC(=O)CSc2nc3c([nH]c4ccccc43)c(=O)n2-c2cccc(C(F)(F)F)c2)no1	.	40.0	51.3*	51.6	-51.6
C[C@H]1CN([C@@H](C)CO)C(=O)c2cccc(NC(=O)Nc3ccc(C(F)(F)F)cc3)c2O[C@@H]1CN(C)Cc1ccc(Cl)c(Cl)c1	-1.2	55.9*	-6.9	74.7*	-74.7
COc1ccc(-c2nc(NC(=O)Cn3c(=O)oc4ccccc43)sc2C)cc1	1.1	.	2.4	55.5	-55.5
COc1ccc(NC(=O)N2CCN(c3nc(-c4cccc(OC)c4)cs3)CC2)cc1	0.1	.	-18.9	71.0*	-71.0
CCOc1ccc(C(=O)N/N=C/c2ccccc2[N+](=O)[O-])cc1	-0.7	.	3.9	26.5	-26.5
CCN(CC)c1ccc(C(NC(=O)C(C)C)c2ccc3cccnc3c2O)cc1 (configuration not stated)	.	30.6	.	.	.
COc1cc(OC)c(NS(=O)(=O)c2cc3[nH]c(=O)c(=O)[nH]c3cc2C)cc1Cl	-0.4	.	-8.5	1.5	-1.5
Cc1ccc(S(=O)(=O)Nc2ccccc2F)cc1C(=O)NNC(=O)c1ccccc1O	2.7	18.7	-14.9	8.4	-8.4
CCOc1ccc(NC(=O)c2cc3c(C)nc4ccccc4c3o2)cc1	-0.1	15.7	5.9	98.6*	-98.6
O=C(Nc1ccc(CN2CCOCC2)cc1)c1ccc(-c2cccc([N+](=O)[O-])c2)o1	-0.1	.	-8.7	72.1*	-72.1
O=[N+]([O-])c1ccc(OCc2cnc(Cl)s2)cc1	.	-16.5	3.1	-14.5	14.5
O=C(Nc1ccccc1N1CCOCC1)C1CCN(S(=O)(=O)c2ccccc2F)CC1	1.5	.	6.0	-214.3	214.3*
CCOC(=O)c1c(-c2ccc(-c3ccccc3)cc2)csc1NC(=O)c1cccc(N2C(=O)CCC2=O)c1	-0.5	.	-3.4	71.9*	-71.9
CCCOc1ccc(NC(=O)C2CC(=O)N/C(=N/N=C(C)/C=C/c3ccc(N(C)C)cc3)S2)cc1 (configuration not stated)	-0.9	.	-10.8	82.2*	-82.2
CCOc1ccc(C(C)=O)cc1NC(=O)/C=C\C(=O)O	0.5	6.3	-1.6	9.5	-9.5
CCCC1=Nc2cc(C(=O)NCCCOCC)ccc2Sc2ccccc21	0.4	79.3*	25.1	22.2	-22.2
COc1ccccc1/C=N/NC(=O)c1ccc(-c2ccccc2)cc1	-0.3	-11.2	12.4	78.9*	-78.9
CCCCN(C)C(=O)c1ccc(Nc2nc(C(N)CCc3ccccc3)cs2)nc1 (configuration not stated)	.	10.7	0.4	.	.
